For one series, the target named is CYP2C9 (Homo sapiens, UniProt P11712). The experiment in a line: Inhibition of recombinant human CYP2C9 expressed in baculovirus infected insect cell microsomes at 1 uM relative to control. Type of series: ADME. The method, boiled down: (§1)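 Recombinant human CYP1A2, 2B6, 2C9, 2C19, 2D6 and 3A4 in baculovirus-infected insect-cell microsomes, assayed per kit instructions; test compound at 1 µM, percent inhibition.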

The nature of series [1]: Half life in human liver S9 fractions at 1 uM in presence of NADPH/UDPGA by LC-MS/MS analysis. Type of series: ADME. Summed up:
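Samples taken at 0, 5, 15 and 60 min, stopped with cold acetonitrile containing internal standard. Remaining parent measured by LC-MS/MS.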

Another series concerns the target T1, CYP2B6 (Homo sapiens, UniProt P20813).
T1 sequence (P20813 whole entry): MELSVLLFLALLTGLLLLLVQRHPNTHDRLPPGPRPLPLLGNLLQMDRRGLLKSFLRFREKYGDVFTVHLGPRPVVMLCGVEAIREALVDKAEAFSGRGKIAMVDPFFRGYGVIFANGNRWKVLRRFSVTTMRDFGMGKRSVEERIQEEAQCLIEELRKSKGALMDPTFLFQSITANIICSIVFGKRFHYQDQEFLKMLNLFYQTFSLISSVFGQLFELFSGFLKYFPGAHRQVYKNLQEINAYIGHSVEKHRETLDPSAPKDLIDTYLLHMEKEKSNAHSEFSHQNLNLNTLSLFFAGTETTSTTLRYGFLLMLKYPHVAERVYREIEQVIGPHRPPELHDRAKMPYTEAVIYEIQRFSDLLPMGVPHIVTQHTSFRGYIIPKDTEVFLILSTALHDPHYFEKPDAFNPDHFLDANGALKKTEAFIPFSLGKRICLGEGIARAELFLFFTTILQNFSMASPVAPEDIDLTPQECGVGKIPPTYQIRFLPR
In words: Inhibition of recombinant human CYP2B6 expressed in baculovirus infected insect cell microsomes at 1 uM relative to control. Type of series: ADME. The method, boiled down: as §1

Series [2] deals with Salmonella typhimurium. The experiment in a line: Mutagenicity in Salmonella typhimurium TA98 up to 100 uM by Ames 2 assay. The settings on record: salmonella enterica subsp. enterica serovar typhimurium. Type of series: toxicity. The method, boiled down:
(§2)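 AMES II kit with Salmonella typhimurium TA98 and TA7001–TA7006, run with or without rat liver S9 fraction according to the kit instructions.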

For series [3], the system named is Salmonella typhimurium. In words: Mutagenicity in Salmonella typhimurium TA7001/7002/7003/7004/7005/7006 up to 100 uM in presence of rat liver S9 fraction by Ames 2 assay. The class given is toxicity. The settings on record: salmonella enterica subsp. enterica serovar typhimurium. The method, boiled down: as §2
Series [4] relates to Salmonella typhimurium. The experiment in a line: Mutagenicity in Salmonella typhimurium TA7001/7002/7003/7004/7005/7006 up to 100 uM by Ames 2 assay. Type of series: toxicity. The settings on record: salmonella enterica subsp. enterica serovar typhimurium. The method, boiled down:
as §2

In series [5] the target is T2, Cytochrome P450 11B1, mitochondrial (Rattus norvegicus, UniProt P15393).
T2 sequence (P15393 whole entry): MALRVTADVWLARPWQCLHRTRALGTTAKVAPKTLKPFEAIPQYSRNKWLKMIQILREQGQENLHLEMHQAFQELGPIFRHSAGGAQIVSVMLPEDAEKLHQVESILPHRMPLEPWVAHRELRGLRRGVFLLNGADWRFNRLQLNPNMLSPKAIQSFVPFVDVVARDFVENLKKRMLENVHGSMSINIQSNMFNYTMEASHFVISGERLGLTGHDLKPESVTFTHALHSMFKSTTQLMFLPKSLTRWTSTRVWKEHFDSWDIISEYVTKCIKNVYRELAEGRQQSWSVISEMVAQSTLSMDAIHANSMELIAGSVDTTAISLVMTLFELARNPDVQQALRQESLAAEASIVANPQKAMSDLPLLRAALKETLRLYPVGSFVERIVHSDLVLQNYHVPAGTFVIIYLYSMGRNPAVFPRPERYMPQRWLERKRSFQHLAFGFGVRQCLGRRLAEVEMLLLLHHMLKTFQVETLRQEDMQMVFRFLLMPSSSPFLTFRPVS
In words: Inhibition of rat CYP11B1 expressed in hamster V79MZ cells using [1,2-3H]-11-deoxycorticosterone as substrate after 6 hrs by HPLC analysis. Type of series: cell-based. The method, boiled down:
(§3)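 V79MZ cells expressing recombinant human CYP11B1 or CYP11B2, or rat CYP11B1, incubated with [1,2-³H]-11-deoxycorticosterone (100 nM) and inhibitor over a range of concentrations; ketoconazole as reference.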

Series [6] deals with T3, Cytochrome P450 11B2, mitochondrial (Homo sapiens, UniProt P19099).
T3 sequence (P19099 whole entry): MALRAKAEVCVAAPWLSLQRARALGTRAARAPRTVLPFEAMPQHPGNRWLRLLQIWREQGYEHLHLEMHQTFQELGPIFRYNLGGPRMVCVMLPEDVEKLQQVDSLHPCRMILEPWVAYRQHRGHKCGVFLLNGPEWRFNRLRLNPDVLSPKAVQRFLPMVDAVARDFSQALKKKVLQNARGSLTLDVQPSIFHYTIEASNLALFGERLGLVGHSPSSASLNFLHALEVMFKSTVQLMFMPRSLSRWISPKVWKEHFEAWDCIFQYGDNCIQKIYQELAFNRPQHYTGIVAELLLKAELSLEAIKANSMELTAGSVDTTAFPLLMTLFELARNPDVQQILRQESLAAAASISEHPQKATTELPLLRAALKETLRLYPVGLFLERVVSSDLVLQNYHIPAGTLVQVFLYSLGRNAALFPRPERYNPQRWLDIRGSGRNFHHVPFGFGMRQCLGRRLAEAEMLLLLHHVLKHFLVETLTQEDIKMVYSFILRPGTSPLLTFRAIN
In words: Inhibition of human CYP11B2 expressed in hamster V79MZ cells using [1,2-3H]-11-deoxycorticosterone as substrate after 6 hrs by HPLC analysis. Type of series: ADME, cell-based. Summed up:
as §3

Series [7] deals with T4, Cytochrome P450 11B1, mitochondrial (Homo sapiens, UniProt P15538).
T4 sequence (P15538 whole entry): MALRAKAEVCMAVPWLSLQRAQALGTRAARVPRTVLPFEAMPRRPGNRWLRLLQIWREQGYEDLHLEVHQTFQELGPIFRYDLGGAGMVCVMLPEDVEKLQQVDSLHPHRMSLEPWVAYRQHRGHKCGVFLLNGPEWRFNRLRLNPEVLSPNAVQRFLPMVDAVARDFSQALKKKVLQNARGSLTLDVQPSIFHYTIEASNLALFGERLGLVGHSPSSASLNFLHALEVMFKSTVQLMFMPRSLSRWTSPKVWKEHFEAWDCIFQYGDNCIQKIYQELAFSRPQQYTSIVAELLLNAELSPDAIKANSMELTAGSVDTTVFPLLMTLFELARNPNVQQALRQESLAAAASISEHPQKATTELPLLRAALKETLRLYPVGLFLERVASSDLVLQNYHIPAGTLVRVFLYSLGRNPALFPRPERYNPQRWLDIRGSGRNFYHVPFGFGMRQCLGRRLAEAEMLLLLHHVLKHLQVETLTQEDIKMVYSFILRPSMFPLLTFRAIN
The experiment in a line: Inhibition of human CYP11B1 expressed in hamster V79MZ cells using [1,2-3H]-11-deoxycorticosterone as substrate after 6 hrs by HPLC analysis. The class given is cell-based. Summed up: as §3

Series [8] is described as follows: Plasma concentration in Sprague-Dawley rat at 100 mg/kg, po administered as single dose after 4 hrs by HPLC-MS/MS analysis. Type of series: ADME, organism-based. The method, boiled down: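 One female Sprague-Dawley rat dosed orally with a suspension in 0.5% porcine gelatin/5% mannitol in water, under 2% isoflurane. Tail-vein blood in citrate; plasma precipitated with acetonitrile containing diphenhydramine internal standard and quantified by HPLC-MS/MS.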

Sequence of CYP2C9 (P11712 whole entry): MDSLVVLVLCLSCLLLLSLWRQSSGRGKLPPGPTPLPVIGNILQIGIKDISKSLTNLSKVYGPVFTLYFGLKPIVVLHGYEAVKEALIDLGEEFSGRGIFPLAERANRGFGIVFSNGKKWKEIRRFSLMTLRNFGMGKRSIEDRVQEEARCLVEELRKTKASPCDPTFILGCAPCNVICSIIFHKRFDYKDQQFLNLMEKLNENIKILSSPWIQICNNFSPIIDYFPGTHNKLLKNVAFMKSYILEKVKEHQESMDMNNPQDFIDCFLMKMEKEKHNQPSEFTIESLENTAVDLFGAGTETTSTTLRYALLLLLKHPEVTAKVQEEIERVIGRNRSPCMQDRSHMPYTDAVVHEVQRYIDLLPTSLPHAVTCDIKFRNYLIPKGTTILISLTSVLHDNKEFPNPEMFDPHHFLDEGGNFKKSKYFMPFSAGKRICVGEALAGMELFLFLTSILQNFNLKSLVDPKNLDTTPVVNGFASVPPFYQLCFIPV

What is called inhibition is the share of the control response that was lost under treatment. What is called half-life is the time in which the quantity being followed falls by half. As a reminder, the IC50 is the midpoint of a concentration-inhibition curve. Read a high IC50 as weaker potency in that assay. On to `Cc1cncc(Cc2cc(-c3ccccc3)no2)c1`, for which the inhibition at 1 µM turned out to be 28% on CYP2C9 and 3% at CYP2B6. Moreover, the half-life at 1 µM in [1] came to 2.42 h. For the same compound, the Activity result in the series on Salmonella typhimurium [2], in the series on Salmonella typhimurium [3] and with Salmonella typhimurium [4] was “Non-Toxic” each time. The IC50 in series [5] was determined as 4000 nM; in [6], 82 nM; in [7] it was 5 nM. The compound further displayed a concentration at 4 h in series [8] of 0.3 µM.

Consider `COc1cncc(Cc2cc(-c3ccccc3)no2)c1`, for which the inhibition at 1 µM at CYP2C9 came out at 17%; at CYP2B6 it was 19%. In series [1], the half-life at 1 µM is 2.08 h. Further, the Activity result in the series with Salmonella typhimurium [2], in the series on Salmonella typhimurium [3] and in the series on Salmonella typhimurium [4] was “Non-Toxic” each time. The IC50 in [5] was 1800 nM; in series [6], 27 nM; in series [7], 2 nM. Further, the concentration at 4 h in [8] was 106 µM.
